Here are results for 2 compounds from ChEMBL document CHEMBL1123430, “Potential tumor- or organ-imaging agents. 26. Polyiodinated 2-substituted triacylglycerols as hepatographic agents” (J Med Chem, 1986).

In data set [1] the test system is Rattus norvegicus. Put plainly: Distribution of radioactivity of radiolabeled compound in blood of female rats 5 minutes after intravenous administration. Type of data set: ADME, organism-based. The conditions noted are these: in vivo.
Data set [2] deals with Rattus norvegicus. Put plainly: Distribution of radioactivity of radiolabeled compound in heart of female rats 30 minutes after intravenous administration. In kind it is ADME, organism-based. The conditions noted are these: in vivo, 0.5 h.
The subject of data set [3] is Rattus norvegicus. Kind of data set: Distribution of radioactivity of radiolabeled compound in blood of female rats 30 minutes after intravenous administration. The conditions noted are these: in vivo, 0.5 h. In kind it is ADME, organism-based.
Data set [4] has as its system Rattus norvegicus. Put plainly: Distribution of radioactivity of radiolabeled compound in heart of female rats 5 minutes after intravenous administration. In kind it is ADME, organism-based. Particulars: in vivo.
Data set [5] relates to Rattus norvegicus. Put plainly: Distribution of radioactivity of radiolabeled compound in kidney of female rats 30 minutes after intravenous administration. In kind it is ADME, organism-based. Particulars: in vivo, 0.5 h.
Data set [6] has as its system Rattus norvegicus. Put plainly: Distribution of radioactivity of radiolabeled compound in kidney of female rats 5 minutes after intravenous administration. Type of data set: ADME, organism-based. Particulars: in vivo.
For data set [7], the system named is Rattus norvegicus. Kind of data set: Distribution of radioactivity of radiolabeled compound in liver of female rats 30 minutes after intravenous administration. Type of data set: ADME, organism-based. Particulars: in vivo, 0.5 h.
Data set [8] deals with Rattus norvegicus. Put plainly: Distribution of radioactivity of radiolabeled compound in liver of female rats 5 minutes after intravenous administration at. Type of data set: ADME, organism-based. Particulars: in vivo.
The subject of data set [9] is Rattus norvegicus. Kind of data set: Distribution of radioactivity of radiolabeled compound in lung of female rats 30 minutes after intravenous administration. Type of data set: ADME, organism-based. The conditions noted are these: in vivo, 0.5 h.
Data set [10] has as its system Rattus norvegicus. Kind of data set: Distribution of radioactivity of radiolabeled compound in lung of female rats 5 minutes after intravenous administration. Type of data set: ADME, organism-based. Particulars: in vivo.
The test system of data set [11] is Rattus norvegicus. Kind of data set: Polyacrylamide Gel Electrophoresis (PAGE) analysis of rat plasma 30 min after intravenous administration of radiolabeled in low-density lipoprotein. Type of data set: functional, organism-based. The essentials: (§1)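 Gels were sectioned and counted in a γ counter. Radioactivity in each band (stacking gel, LDL, HDL, albumin, below albumin) is expressed as a percentage of the total radioactivity applied to the gel, ± SEM, n = 3-5.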

The subject of data set [12] is Rattus norvegicus. Kind of data set: Polyacrylamide Gel Electrophoresis (PAGE) analysis of rat plasma 5 minutes after intravenous administration of radiolabeled compound (below albumin ). Type of data set: functional, organism-based. In short, it runs like this:
(§2)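 ¹²⁵I-labeled compound, radioiodinated by exchange in a pivalic acid melt, solubilized in normal saline with Tween 20 and given iv to adult female Sprague–Dawley rats (200–250 g), 5–30 μCi/animal, 3–4 rats per time point. Plasma was run on polyacrylamide gels. Gels were sectioned and gamma counted. Radioactivity per band (stacking gel, LDL, HDL, albumin, below albumin) is given as % of total applied; mean ± SEM, n = 3-5.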

Data set [13] relates to Rattus norvegicus. Put plainly: Polyacrylamide Gel Electrophoresis (PAGE) analysis of rat plasma 5 minutes after intravenous administration of radiolabeled compound in high density lipoprotein. In kind it is functional, organism-based. In short, it runs like this: as §2
The test system of data set [14] is Rattus norvegicus. Put plainly: Polyacrylamide Gel Electrophoresis (PAGE) analysis of rat plasma 5 minutes after intravenous administration of radiolabeled in low-density lipoprotein. In kind it is functional, organism-based. The essentials: as §2
Data set [15] concerns Rattus norvegicus. Kind of data set: Polyacrylamide Gel Electrophoresis (PAGE) analysis of rat plasma 5 minutes after intravenous administration of radiolabeled in stacking gel. In kind it is functional, organism-based. In short, it runs like this: as §2
For data set [16], the system named is Rattus norvegicus. Kind of data set: Polyacrylamide Gel Electrophoresis (PAGE) analysis of rat plasma 5 min after intravenous administration of radiolabeled compound in albumin. In kind it is functional, organism-based. In short, it runs like this: as §1
Data set [17] deals with Rattus norvegicus. Put plainly: Polyacrylamide Gel Electrophoresis (PAGE) analysis of rat plasma 30 min after intravenous administration of radiolabeled compound (below albumin ). In kind it is functional, organism-based. The essentials: as §1
The subject of data set [18] is Rattus norvegicus. Kind of data set: Polyacrylamide Gel Electrophoresis (PAGE) analysis of rat plasma 30 min after intravenous administration of radiolabeled compound at concentration of high density. In kind it is functional, organism-based. In short, it runs like this:
as §1

The subject of data set [19] is Rattus norvegicus. Put plainly: Polyacrylamide Gel Electrophoresis (PAGE) analysis of rat plasma 30 min after intravenous administration of radiolabeled compound concentration of stacking gel. In kind it is functional, organism-based. In short, it runs like this:
as §1

Data set [20] relates to Rattus norvegicus. Put plainly: Polyacrylamide Gel Electrophoresis (PAGE) analysis of rat plasma 30 min after intravenous administration of radiolabeled compound in albumin. Type of data set: functional, organism-based. In short, it runs like this:
as §1

The test system of data set [21] is Rattus norvegicus. Put plainly: Distribution of radioactivity of radiolabeled compound in liver of female rats 5 minutes after intravenous administration. Type of data set: ADME, organism-based. Particulars: in vivo.
In data set [22] the test system is Rattus norvegicus. Put plainly: Distribution of radioactivity of radiolabeled compound in lung of female rats 5 minutes after intravenous administration at. In kind it is ADME, organism-based. Particulars: in vivo.
For data set [23], the system named is Rattus norvegicus. Kind of data set: Percentage […]/CH3OH extract of the radiolabeled compound in rat liver 30 minutes after iv administration. In kind it is functional. In short, it runs like this: (§3)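 Liver and plasma were taken at 5 or 30 min. Plasma was extracted by a modified Folch procedure, and liver was homogenized and extracted. Extracts were run on TLC in hexane/ethyl acetate (5:2) for esters or THF/hexane (1:1) for acids, with unlabeled compound as reference. Plates were cut into 1-cm strips and counted. Values are percent ± SEM, n = 3-5.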

Data set [24] concerns Rattus norvegicus. Kind of data set: Percentage […]/CH3OH extract of the radiolabeled compound in rat liver 5 minutes after iv administration. In kind it is functional. The essentials: as §3
Data set [25] has as its system Rattus norvegicus. Put plainly: Percentage […]/CH3OH extract of the radiolabeled compound in rat plasma 30 minutes after iv administration. Type of data set: functional. The essentials: as §3
Data set [26] concerns Rattus norvegicus. Kind of data set: Percentage […]/CH3OH extract of the radiolabeled compound in rat plasma 5 minutes after iv administration. In kind it is functional. In short, it runs like this: as §3
For data set [27], the system named is Rattus norvegicus. Put plainly: Percentage parent compound in rat liver 30 minutes after iv administration of the radiolabeled compound by thin-layer chromatography. Type of data set: functional. In short, it runs like this:
as §3

The test system of data set [28] is Rattus norvegicus. Kind of data set: Percentage parent compound in rat liver 5 minutes after iv administration of the radiolabeled compound by thin-layer chromatography. Type of data set: functional. The essentials:
as §3

Data set [29] relates to Rattus norvegicus. Kind of data set: Percentage parent compound in rat plasma 30 minutes after iv administration of the radiolabeled compound by thin-layer chromatography. In kind it is functional. In short, it runs like this: as §3
The test system of data set [30] is Rattus norvegicus. Kind of data set: Percentage parent compound in rat plasma 5 minutes after iv administration of the radiolabeled compound by thin-layer chromatography. In kind it is functional. In short, it runs like this:
as §3

The subject of data set [31] is Rattus norvegicus. Kind of data set: Polyacrylamide Gel Electrophoresis (PAGE) analysis of rat plasma 30 minutes after intravenous administration of radiolabeled in stacking gel. Type of data set: functional, organism-based. The essentials:
as §1

For data set [32], the system named is Rattus norvegicus. Put plainly: Polyacrylamide Gel Electrophoresis (PAGE) analysis of rat plasma 30 min after intravenous administration of radiolabeled compound ( below albumin). Type of data set: functional, organism-based. In short, it runs like this: as §1
In data set [33] the test system is Rattus norvegicus. Kind of data set: Polyacrylamide Gel Electrophoresis (PAGE) analysis of rat plasma 30 min after intravenous administration of radiolabeled compound inlow density lipoprotein. Type of data set: functional, organism-based. The essentials:
as §1

Data set [34] concerns Rattus norvegicus. Put plainly: Polyacrylamide Gel Electrophoresis (PAGE) analysis of rat plasma 5 minutes after intravenous administration of radiolabeled compound at in high density lipoprotein. In kind it is functional, organism-based. In short, it runs like this:
as §2

The subject of data set [35] is Rattus norvegicus. Put plainly: Polyacrylamide Gel Electrophoresis (PAGE) analysis of rat plasma 5 minutes after intravenous administration of radiolabeled compound in low-density lipoprotein. In kind it is functional, organism-based. In short, it runs like this:
as §2

Data set [36] concerns Rattus norvegicus. Put plainly: Polyacrylamide Gel Electrophoresis (PAGE) analysis of rat plasma 5 minutes after intravenous administration of radiolabeled compound in stacking gel. Type of data set: functional, organism-based. The essentials:
as §2

In data set [37] the test system is Rattus norvegicus. Put plainly: Polyacrylamide Gel Electrophoresis (PAGE) analysis of rat plasma 30 min after intravenous administration of radiolabeled compound at in high density. Type of data set: functional, organism-based. The essentials: as §1
Data set [38] concerns Rattus norvegicus. Put plainly: Polyacrylamide Gel Electrophoresis (PAGE) analysis of rat plasma 5 min after intravenous administration of radiolabeled compound concentration of albumin. In kind it is functional, organism-based. In short, it runs like this:
as §1

With `Nc1c(I)cc(I)c(CCCCCCCCCCCC(=O)O)c1I`, the Dose in the data set on Rattus norvegicus [1] stood at 1.21%; in the data set on Rattus norvegicus [2] it was 0.73%; in the data set with Rattus norvegicus [3] it was 1.06%; with Rattus norvegicus [4], 1.15%; in the data set with Rattus norvegicus [5] it was 1.46%; in the data set on Rattus norvegicus [6], 0.77%. In addition, the Dose with Rattus norvegicus [7] is listed as 3.63%; in the data set with Rattus norvegicus [8], 6.96%; in the data set on Rattus norvegicus [9], 0.66%; with Rattus norvegicus [10], 0.95%. Also, the Concentration worked out at 3.8 with Rattus norvegicus [11]; 4.8 in the data set with Rattus norvegicus [12]; 8 with Rattus norvegicus [13]; 1 in the data set with Rattus norvegicus [14]; 1.5% with Rattus norvegicus [15]; 84.6 in the data set on Rattus norvegicus [16]. The Concentration in the data set with Rattus norvegicus [17] amounted to 26.3; with Rattus norvegicus [18], 5.6; with Rattus norvegicus [19], 11.2; in the data set on Rattus norvegicus [20], 54.4.
Consider `CCCCCCCCCCCCCCCC(=O)OCC(COC(=O)CCCCCCCCCCCCCCC)OC(=O)CCCCCCCCCCCc1c(I)cc(I)c(N)c1I`, for which the Dose is 2.5% in the data set on Rattus norvegicus [1]; 0.7% in the data set with Rattus norvegicus [2]; 1.12% in the data set with Rattus norvegicus [3]; 0.73% in the data set with Rattus norvegicus [4]; 1.21% with Rattus norvegicus [5]; 0.59% in the data set with Rattus norvegicus [6]. The Dose with Rattus norvegicus [7] is on record as 5.22%; with Rattus norvegicus [21] it was 6.62%; in the data set on Rattus norvegicus [9] it was 1.84%; in the data set with Rattus norvegicus [22], 1.73%. Also, the Activity in the data set on Rattus norvegicus [23] amounted to 61.2%; in the data set on Rattus norvegicus [24], 40.9%; with Rattus norvegicus [25] it was 54.8%; with Rattus norvegicus [26] it was 81.8%; with Rattus norvegicus [27], 42.9%; in the data set with Rattus norvegicus [28], 46.4%. Also, the Activity with Rattus norvegicus [29] was 34%; in the data set on Rattus norvegicus [30], 43.2%. The Concentration in the data set with Rattus norvegicus [31] was 13.2; in the data set on Rattus norvegicus [32] it was 12.5; in the data set with Rattus norvegicus [33], 9.7; in the data set with Rattus norvegicus [12], 3; in the data set with Rattus norvegicus [34], 33.3%; in the data set on Rattus norvegicus [35], 26%. The Concentration in the data set on Rattus norvegicus [36] amounted to 6.9%; with Rattus norvegicus [37] it was 15.6%; in the data set with Rattus norvegicus [20], 48.9; with Rattus norvegicus [38], 30.8.
